# CSC inhib: blocks cancer stem cells | cancer stem cell-like cells viability, luminescence | AID 2717 | 1.1% of 300,000 active | inhibition, % at 7.5 µM; in the data active means inhibition above about 75%; inconclusive means no clear call, values can overlap the other calls; tested in HMLE shEcad cells
# T cruzi repl: blocks replication of Trypanosoma cruzi. T. cruzi beta-gal in NIH3T3, luminescence, 90 h. inhibition, % (no concentration beside the values). 1.4% of 300,000 active. AID 1885;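 active means mean inhibition across valid replicates above about 55%, limit read from the data; inconclusive means mean below that limit but half or more replicates reach it; inactive means mean below it, under half of replicates reach it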;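 further: signal also drops with host cell toxicity which is not excluded here; 0% = plate median of DMSO wells and 100% = zero luminescence signal; higher percent means less beta-gal luminescence so fewer parasites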
#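 System: Mouse NIH/3T3 fibroblasts infected with β-gal-expressing T. cruzi Tulahuen C4 | Quantity: NIH/3T3 cells, 5,000 per well | Reagent: 5000 reporter trypomastigotes per well | Dosing: Compound pinned at 50 nL/well, DMSO | Schedule: 3 h host attachment, then at least 90 h co-culture | Detection: GalScreen luminescence, 60 min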
# Mdm2 MdmX PPI: inhibitors of human Mdm2/MdmX interaction. SaOS-2 split-luciferase Mdm2/MdmX complementation, luminescence. inhibition, % at 8 µM. 3% of 330,000 active. AID 485346;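 active means inhibition of at least 50% at 8 µM in the primary screen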
# SKKanGAS inh: inhibitors of SKKanGAS S. pyogenes growth in kanamycin (SK-promoter or general growth effect) | BacTiter-Glo, 6 h | inhibition, % at 7.5 µM | 1.3% of 300,000 active | AID 1662;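 active means mean replicate score, as percent of positive control median, at least 50; inconclusive means mean below 50 but one replicate at or above 50; inactive means mean and every replicate below 50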;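 further: strain carries kanamycin resistance gene driven by streptokinase promoter and grows in 40 µg/ml kanamycin; loss of luminescence reflects streptokinase promoter inhibition or plain growth inhibition; 0% = median of DMSO wells and 100% = positive control at its reference dose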
# Beta apoptosis: beta cell apoptosis inhibition | INS-1E cytokine-induced death, ATP luminescence, 48 h; percent of positive-control rescue, neutral wells zero | protection from apoptosis, % (no concentration beside the values) | 0.8% of 300,000 active | AID 435005;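 active means Every replicate reaches about 75%, or at least half do and their mean reaches it too, limit read from the data; inconclusive means At least half of replicates reach the limit but their mean does not; inactive means Under half of replicates reach the limit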;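 further: 0% = cytokine-treated negative control wells and 100% = positive control rescue; higher means more ATP so stronger rescue from cytokine killing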
# Calb FLC: C. albicans growth modulation with fluconazole; C. albicans CaCi-2 (fluconazole-resistant clinical isolate) + fluconazole, Alamar Blue growth, 48 h; growth inhibition, % (concentration not given with the values); 0.57% of 300,000 active; AID 1979;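 active means growth inhibition above about 58% in most replicates, limit read from the data, passing the limit was not always enough; inconclusive means exactly half the replicates above a set limit; inactive means most replicates below a set limit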;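 further: all wells also contain fluconazole at 8 µg/ml as a sub-toxic cotreatment; 0% = median of DMSO wells and 100% = median of geldanamycin control wells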
# Mdm2 MdmX conf: human Mdm2/MdmX binding inhibition, confirmed. shares compounds with Mdm2 MdmX PPI. luminescent assay. inhibition, % at 8 µM. 55% of 10,000 active; in the data active means inhibition above about 40%
# FLuc counter: inhibits full-length luciferase, flagging false Mdm2/MdmX hits; shares compounds with Mdm2 MdmX PPI; SaOS-2 full-length luciferase counterscreen, luminescence; inhibition, % at 8 µM; 77% of 6,200 active; AID 504607;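 active means mean inhibition at 8 µM reaching about 37%, which flags the compound as non-specific, limit read from the data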;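 further: p53-null SaOS-2 cells with luciferase driven by a doxycycline-inducible promoter; compound on cells about two nights before reading with doxycycline added after day one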
# Numbers without * were called inactive; ? = inconclusive; · = not tested or not shown. Most compounds without a hit are left out; they make up all but 5.7% or so of the library.
SMILES,CSC inhib,T cruzi repl,Mdm2 MdmX PPI,SKKanGAS inh,Beta apoptosis,Calb FLC,Mdm2 MdmX conf,FLuc counter
CC1CCCC(NC(=S)Nc2ccc(SC(F)F)cc2)C1C (stereo not drawn),?,18,90*,108*,24,-3,9,·
Cc1cc(C)c2nc(NNC(=O)c3ccc(S(=O)(=O)N4CC(C)CC(C)C4)cc3)sc2c1 (stereo not drawn),118*,62*,84*,82*,106*,2,70*,23
CC(CCc1ccc(O)cc1)NCCC(c1ccccc1)c1ccccc1 (stereo not drawn),-17,8,51*,3,-11,14,29,·
COc1ccc(-c2cc(C(=O)NCCN3CCOCC3)no2)cc1OC,7,3,4,0,-2,-5,·,·
CCCSc1nc2c(cnn2-c2ccc(C)cc2)c(=O)[nH]1,35,12,50*,14,1,3,12,·
O=[N+]([O-])c1ccc(-c2nc(C(Cl)Cl)c3ccccc3n2)cc1,97*,31,99*,-2,94*,46,100*,51*
O=C(COc1ccc(Br)cc1Cl)NC(=O)Nc1ccc2c(c1)OCCO2,-1,-12,53*,6,0,-1,5,·
C=CCn1cc(/C=C/c2cc[n+](C)cc2)c2ccccc21,26,55*,65*,-7,80*,71,42*,76*
CCC(=O)NC(c1cccs1)c1cc(Cl)c2cccnc2c1O (stereo not drawn),119*,59*,86*,66*,99*,99*,76*,21
O=c1c2ccc(Cl)cc2nc(-c2cccc(C(F)(F)F)c2)n1O,-6,-8,88*,97*,51,79*,39,·
O=C(CCN1C(=O)/C(=C\c2ccccc2)SC1=S)N1CCOCC1,2,-8,34,7,-26,18,·,·
CC1CCC(NC(=O)CCS(=O)(=O)c2ccc3c(c2)oc(=O)n3C)CC1 (stereo not drawn),-7,-3,10,1,-4,-13,·,·
CC(C)(C)c1ccc(-c2noc(CCC(=O)Nc3cccnc3)n2)cc1,·,2,55*,8,5,4,53*,22
Cc1ccc(C(=O)NNC(=S)NC(=O)COc2ccccc2)cc1,6,-7,0,33,-3,-9,·,·
CN(C)c1ccc2c(c1)OC(N)=C(C#N)C2c1cccc(F)c1 (stereo not drawn),·,-2,65*,-4,32,57,62*,97*
CN(C)CCCNc1ncnc2oc(-c3ccccc3)c(-c3ccccc3)c12,15,42,66*,2,2,2,39,64*
Cc1cccc(-c2noc(-c3ccc4c(c3)OCO4)n2)c1,3,0,-93,1,4,-5,·,·
CC(C)CN(C(=O)CSc1nc(N)cc(N)n1)C1CCS(=O)(=O)C1 (stereo not drawn),4,·,-9,·,0,·,·,·
Cc1ccc(CS(=O)Cc2ccc(C(=O)NCc3ccccc3Br)o2)cc1 (stereo not drawn),-10,32,-2,-10,-4,9,·,·
COc1cccc(-c2cc(C(=O)N3CCOCC3)no2)c1,45,-5,-48,-14,3,14,·,·
COc1ccc(/C=N/NC(=O)c2cccc([N+](=O)[O-])c2)cc1OC,-5,-5,16,-8,-3,18,·,·
O=C(NCC1COc2ccccc2O1)c1ccc(Br)s1 (stereo not drawn),0,10,-62,0,6,5,·,·
CC(C)(C)N1C(=O)Cc2c1nc(N)c1c(N)nc(N3CCCCC3CO)c(C#N)c21 (stereo not drawn),16,-9,68*,37,10,1,24,·
COc1ccc(NC(=O)C(=O)c2cn(CC(=O)N3CCCC3)c3ccccc23)cc1,1,5,58*,-2,9,-24,55*,89*
COc1ccc(-c2csc3nc(C)nc(N4CCC(C)CC4)c23)cc1OC,12,10,66*,2,-7,29,38,84*
NC1=NC[C@H](c2ccccc2)N1CCCCC1CCCCC1,0,50,51*,-1,38,58,28,·

# Screening data as filed in PubChem.
